Results published in ChEMBL document CHEMBL1821637, “Selective cytotoxicity of oxysterols through structural modulation on rings A and B. Synthesis, in vitro evaluation, and SAR” (J Med Chem, 2011).

What was measured:
HT-29 [1] = assay: Cytotoxicity against human HT-29 cells assessed as cell viability after 48 hrs by alamar blue assay; format: functional, cell-based; conditions: for IC50: HT-29, 48 h
Summary of the method: (§1)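 Alamar Blue viability assay on the human cell line named (origins given: HT-29 colorectal adenocarcinoma, HepG2 hepatocellular carcinoma, LAMA-84 myeloid leukemia, A549 lung adenocarcinoma, PC3 prostate metastasis, MCF-7 breast adenocarcinoma, ARPE-19 retinal pigment epithelium, BJ skin fibroblast). Exposure was 48 h. Sterol stocks were made in DMSO. IC50 is the concentration inhibiting 50% of cellular growth, given as the mean of at least three separate experiments.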

[2] = Cytotoxicity against human ARPE19 cells assessed as cell viability after 48 hrs by alamar blue assay; format: cell-based, ARPE-19; conditions: for IC50: Homo sapiens, ARPE-19, 48 h; for Activity: human, arpe-19, 48 h; summary of the method: as §1
HT-29 [3] = assay: Selectivity index, ratio of IC50 for human ARPE19 cells to IC50 for human HT-29 cells; format: functional
LAMA-84 = assay: Cytotoxicity against human LAMA-84 cells assessed as cell viability after 48 hrs by alamar blue assay; format: functional, cell-based; conditions: for IC50: LAMA-84, 48 h; summary of the method: as §1
MCF7 = assay: Cytotoxicity against human MCF7 cells assessed as cell viability after 48 hrs by alamar blue assay; format: functional, cell-based; conditions: for IC50: MCF7, 48 h; summary of the method: as §1
SH-SY5Y = assay: Cytotoxicity against human SH-SY5Y cells assessed as cell viability after 48 hrs by alamar blue assay; format: functional, cell-based
Summary of the method: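 SH-SY5Y cells grown in DMEM/F12 (1:1) with L-glutamine, 10% heat-inactivated FBS, 100 units/mL penicillin and 0.1 mg/mL streptomycin, pH 7.4. Seeded at 5 10^3 cells/well and exposed to the sterols (DMSO stocks) for 48 h. Alamar Blue read-out. IC50 is the concentration inhibiting 50% of growth, mean of at least three separate experiments.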

HepG2 = assay: Cytotoxicity against human HepG2 cells assessed as cell viability after 48 hrs by alamar blue assay; format: functional, cell-based; conditions: for IC50: HepG2, 48 h; summary of the method: as §1
A549 = assay: Cytotoxicity against human A549 cells assessed as cell viability after 48 hrs by alamar blue assay; format: functional, cell-based; conditions: for IC50: A549, 48 h
Summary of the method: as §1, with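 “DMSO.” for “DMSO. IC50 is the concentration inhibiting 50% of cellular growth, given as the mean of at least three separate experiments.”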

PC-3 = assay: Cytotoxicity against human PC3 cells assessed as cell viability after 48 hrs by alamar blue assay; format: functional, cell-based; conditions: for IC50: PC-3, 48 h; summary of the method: as §1
BJ = assay: Cytotoxicity against human BJ cells assessed as cell viability after 48 hrs by alamar blue assay; format: cell-based; conditions: for IC50: Homo sapiens, BJ; for Activity: human, bj; summary of the method: as §1
HT-29 [4] = assay: Cytotoxicity against human HT-29 cells assessed as inhibition of cell growth after 96 hrs by alamar blue assay; format: functional, cell-based; conditions: HT-29, 96 h
Summary of the method: (§2)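 HT-29 and ARPE-19 cells exposed for 96 h. ARPE-19 seeded at 5 10^3 cells/well for this period. Sterol stocks in DMSO. Viability by Alamar Blue. IC50 is the concentration inhibiting 50% of cellular growth, mean of at least three separate experiments.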

[5] = Cytotoxicity against human ARPE19 cells assessed as inhibition of cell growth after 96 hrs by alamar blue assay; format: cell-based; conditions: ARPE-19, 96 h; summary of the method: as §2

## CC(C)CCC[C@@H](C)[C@H]1CC[C@H]2[C@@H]3C(=O)[C@H](O)[C@@]4(O)C[C@@H](O)CC[C@]4(C)[C@H]3CC[C@]12C
HT-29 [1]
  IC50: 15.2 µM
[2]
  IC50: 25.7 µM
HT-29 [3]
  Ratio IC50: 1.69

## CC(=O)O[C@@H]1C[C@H]2[C@@H]3CC[C@H]([C@H](C)CCCC(C)C)[C@@]3(C)CC[C@@H]2[C@@]2(C)CC[C@H](O)C[C@]12O
HT-29 [1]
  IC50: 6.8 µM
LAMA-84
  IC50: 3.9 µM
MCF7
  IC50: 11 µM
SH-SY5Y
  IC50: 12.2 µM
HepG2
  IC50: 11.9 µM
A549
  IC50: 13.3 µM
PC-3
  IC50: 13.2 µM
[2]
  IC50: 17.9 µM
BJ
  IC50: 13.4 µM
HT-29 [4]
  IC50: 6.6 µM
HT-29 [3]
  Ratio IC50: 2.58

## CC(=O)O[C@H]1C=C2C[C@@H](O)CC[C@]2(C)[C@H]2CC[C@]3(C)[C@@H]([C@H](C)CCCC(C)C)CC[C@H]3[C@H]12
HT-29 [1]
  IC50: 26.8 µM
HT-29 [4]
  IC50: 24.6 µM

## CC(C)CCC[C@@H](C)[C@H]1CC[C@H]2[C@@H]3[C@@H](O)[C@@H](O)[C@@]4(O)C[C@@H](O)CC[C@]4(C)[C@H]3CC[C@]12C
HT-29 [1]
  inhibition: Dose-dependent effect
  IC50: 13.9 µM
LAMA-84
  inhibition: Dose-dependent effect
  IC50: 5.1 µM
MCF7
  inhibition: Dose-dependent effect
  IC50: 13.1 µM
SH-SY5Y
  IC50: 20.2 µM
  inhibition: Dose-dependent effect
HepG2
  inhibition: Dose-dependent effect
  IC50: 13.8 µM
A549
  inhibition: Dose-dependent effect
  IC50: 17.3 µM
PC-3
  inhibition: Dose-dependent effect
  IC50: 17.4 µM
[2]
  IC50: 21.4 µM
  Activity: Non-toxic
BJ
  IC50: 19.3 µM
  Activity: Non-toxic
HT-29 [3]
  Ratio IC50: 1.54

## CC(C)CCC[C@@H](C)[C@H]1CC[C@H]2[C@@H]3C[C@@H](O)[C@@]4(O)C[C@@H](O)CC[C@]4(C)[C@H]3CC[C@]12C [CHOLESTAN-3beta,5alpha,6beta-TRIOL]
SH-SY5Y
  IC50: 17.2 µM
HT-29 [3]
  Ratio IC50: 1.48

## CC(=O)O[C@H]1CC[C@]2(C)[C@H]3CC[C@]4(C)[C@@H]([C@H](C)CCCC(C)C)CC[C@H]4[C@@H]3C[C@@H](O)[C@@]2(O)C1
[2]
  IC50: > 60 µM
[5]
  IC50: 53 µM
HT-29 [3]
  Ratio IC50: >3.09

## CCCO[C@@H]1C[C@H]2[C@@H]3CC[C@H]([C@H](C)CCCC(C)C)[C@@]3(C)CC[C@@H]2[C@@]2(C)CC[C@H](O)C[C@]12O
HT-29 [1]
  IC50: 25.9 µM

## CC(=O)O[C@@H]1[C@H]2[C@@H]3CC[C@H]([C@H](C)CCCC(C)C)[C@@]3(C)CC[C@@H]2[C@@]2(C)CC[C@H](O)C[C@]2(O)[C@@H]1OC(C)=O
HT-29 [1]
  inhibition: Dose-dependent effect
  IC50: 13.1 µM
LAMA-84
  inhibition: Dose-dependent effect
  IC50: 6.4 µM
MCF7
  inhibition: Dose-dependent effect
  IC50: 13.2 µM
SH-SY5Y
  IC50: 13.8 µM
  inhibition: Dose-dependent effect
HepG2
  inhibition: Dose-dependent effect
  IC50: 11.7 µM
A549
  inhibition: Dose-dependent effect
  IC50: 13.9 µM
PC-3
  inhibition: Dose-dependent effect
  IC50: 10.3 µM
[2]
  IC50: 11.2 µM
  Activity: Toxic
BJ
  IC50: 10.2 µM
  Activity: Toxic
HT-29 [4]
  IC50: 14.9 µM
HT-29 [3]
  Ratio IC50: 0.85

## CO[C@@H]1C[C@H]2[C@@H]3CC[C@H]([C@H](C)CCCC(C)C)[C@@]3(C)CC[C@@H]2[C@@]2(C)CC[C@H](O)C[C@]12O
HT-29 [1]
  IC50: 10 µM
LAMA-84
  IC50: 4.3 µM
HepG2
  IC50: 13.3 µM
PC-3
  IC50: 17.4 µM
[2]
  IC50: 25.8 µM
BJ
  IC50: 17.4 µM
HT-29 [3]
  Ratio IC50: 2.58

## CC(C)CCC[C@@H](C)[C@H]1CC[C@H]2[C@@H]3[C@@H](O)C=C4[C@@H](O)[C@@H](O)CC[C@]4(C)[C@H]3CC[C@]12C
HT-29 [1]
  IC50: 15.4 µM
[2]
  IC50: 25.6 µM
HT-29 [3]
  Ratio IC50: 1.66

## COc1cccc2c1C(=O)c1c(O)c3c(c(O)c1C2=O)C[C@@](O)(C(=O)CO)C[C@@H]3O[C@H]1C[C@H](N)[C@H](O)[C@H](C)O1 [DOXORUBICIN]
SH-SY5Y
  IC50: 0.5 µM

## CC(C)CCC[C@@H](C)[C@H]1CC[C@H]2[C@@H]3C[C@@H](O)[C@@]4(O)[C@@H](O)[C@@H](O)CC[C@]4(C)[C@H]3CC[C@]12C
HT-29 [1]
  inhibition: Dose-dependent effect
  IC50: 9.1 µM
LAMA-84
  inhibition: Dose-dependent effect
  IC50: 5.1 µM
MCF7
  inhibition: Dose-dependent effect
  IC50: 14.5 µM
SH-SY5Y
  IC50: 14.5 µM
  inhibition: Dose-dependent effect
HepG2
  inhibition: Dose-dependent effect
  IC50: 12.7 µM
A549
  inhibition: Dose-dependent effect
PC-3
  inhibition: Dose-dependent effect
  IC50: 17.1 µM
[2]
  IC50: 20.4 µM
  Activity: Non-toxic
BJ
  IC50: 17.8 µM
  Activity: Non-toxic
HT-29 [3]
  Ratio IC50: 2.24

## CC(C)CCC[C@@H](C)[C@H]1CC[C@H]2[C@@H]3[C@@H](O)C=C4C[C@@H](O)CC[C@]4(C)[C@H]3CC[C@]12C
SH-SY5Y
  IC50: 16.4 µM
HT-29 [3]
  Ratio IC50: 3.13

## CC(=O)O[C@@H]1[C@H]2[C@@H]3CC[C@H]([C@H](C)CCCC(C)C)[C@@]3(C)CC[C@@H]2[C@@]2(C)CC[C@H](O)C[C@]2(O)[C@@H]1O
HT-29 [1]
  IC50: 17 µM
[2]
  IC50: 15.8 µM
HT-29 [4]
  IC50: 15.5 µM
HT-29 [3]
  Ratio IC50: 0.93

## CC(=O)N[C@@H]1C[C@H]2[C@@H]3CC[C@H]([C@H](C)CCCC(C)C)[C@@]3(C)CC[C@@H]2[C@@]2(C)CC[C@H](O)C[C@]12O
HT-29 [1]
  IC50: 14.5 µM
HepG2
  IC50: 11.6 µM
A549
  IC50: 14.5 µM
PC-3
  IC50: 19.2 µM
[2]
  IC50: 19 µM
HT-29 [3]
  Ratio IC50: 1.31

## CC(C)CCC[C@@H](C)[C@H]1CC[C@H]2[C@@H]3C(=O)C(O)=C4C[C@@H](O)CC[C@]4(C)[C@H]3CC[C@]12C
HT-29 [1]
  IC50: 36.7 µM

## CO[C@]12C[C@@H](O)CC[C@]1(C)[C@H]1CC[C@]3(C)[C@@H]([C@H](C)CCCC(C)C)CC[C@H]3[C@@H]1C[C@H]2O
HT-29 [1]
  IC50: 36.1 µM

## CC(=O)O[C@H]1CC[C@]2(C)[C@H]3CC[C@]4(C)[C@@H]([C@H](C)CCCC(C)C)CC[C@H]4[C@@H]3C[C@@H](O)[C@@]2(O)[C@H]1O
HT-29 [1]
  IC50: 17.7 µM
[2]
  IC50: 28.8 µM
HT-29 [4]
  IC50: 14.2 µM
HT-29 [3]
  Ratio IC50: 1.63

## CC(C)CCC[C@@H](C)[C@H]1CC[C@H]2[C@@H]3C/C(=N\O)[C@@]4(O)C[C@@H](O)CC[C@]4(C)[C@H]3CC[C@]12C
HT-29 [1]
  IC50: 11.9 µM
SH-SY5Y
  IC50: 16.8 µM
HepG2
  IC50: 13.2 µM
A549
  IC50: 15 µM
PC-3
  IC50: 15 µM
[2]
  IC50: 23.7 µM
BJ
  IC50: 17.1 µM
HT-29 [3]
  Ratio IC50: 1.99

## CC(=O)O[C@H]1CC[C@]2(C)[C@H]3CC[C@]4(C)[C@@H]([C@H](C)CCCC(C)C)CC[C@H]4[C@@H]3[C@@H](OC(C)=O)C(=O)[C@@]2(O)C1
HT-29 [1]
  IC50: 27.2 µM

## CC(C)CCC[C@@H](C)[C@H]1CC[C@H]2[C@@H]3CC(=O)[C@@]4(O)C[C@@H](O)CC[C@]4(C)[C@H]3CC[C@]12C
[2]
  IC50: 33.9 µM
HT-29 [3]
  Ratio IC50: 1.99

## CC(=O)O[C@H]1CC[C@]2(C)[C@H]3CC[C@]4(C)[C@@H]([C@H](C)CCCC(C)C)CC[C@H]4[C@@H]3[C@@H](OC(C)=O)[C@@H](OC(C)=O)[C@@]2(O)C1
HT-29 [1]
  IC50: 27 µM
HT-29 [4]
  IC50: 26.7 µM

## CC(C)CCC[C@@H](C)[C@H]1CC[C@H]2[C@@H]3CC[C@@]4(O)[C@@H](O)[C@@H](O)CC[C@]4(C)[C@H]3CC[C@]12C
HT-29 [1]
  IC50: 34 µM
HepG2
  IC50: 34.4 µM
A549
  IC50: 31.8 µM
PC-3
  IC50: 35.1 µM

## CC(C)CCC[C@@H](C)[C@H]1CC[C@H]2[C@@H]3C(=O)C=C4C[C@@H](O)CC[C@]4(C)[C@H]3CC[C@]12C [7-OXOCHOLESTEROL]
[2]
  IC50: 32.3 µM
HT-29 [3]
  Ratio IC50: 1.26

## CCCCCCCCCCCC(=O)O[C@H]1CC[C@@]2(C)C(=C[C@H](O)[C@H]3[C@@H]4CC[C@H]([C@H](C)CCCC(C)C)[C@@]4(C)CC[C@@H]32)C1
HT-29 [1]
  IC50: > 50 µM
HT-29 [4]
  IC50: > 50 µM

## CC(C)CCC[C@@H](C)[C@H]1CC[C@H]2[C@@H]3[C@@H](O)[C@H](O)[C@H]4C[C@@H](O)CC[C@]4(C)[C@H]3CC[C@]12C
HT-29 [1]
  IC50: 14.9 µM
[2]
  IC50: 19.1 µM
HT-29 [3]
  Ratio IC50: 1.28
